Laboratory results from ChEMBL document CHEMBL2146426, “Antitubercular nitrofuran isoxazolines with improved pharmacokinetic properties” (Bioorg Med Chem, 2012).
≈ marks a conversion by molar mass, not a printed value.

Assays:
Rattus norvegicus [1] = assay: Toxicity in Sprague-Dawley rat assessed as mortality at 100 mg/kg, po; type: organism-based; design: dose 100 mg/kg, route oral; conditions: in vivo
Outline: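 Observed during rat oral pharmacokinetic study (n=5). Overnight-fasted animals, water ad libitum, received 100 mg/kg by oral gavage. Vehicle was compound-dependent: 2% methanol (sonicated), 60:40 PEG 3000/water, or 10% vitamin E TPGS. Animals followed with sampling to 48 h.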

Rattus norvegicus [2] = assay: Oral bioavailability in Sprague-Dawley rat at 100 mg/kg; type: ADME, organism-based; conditions: in vivo
Outline: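 Fasted rats, n=5, dosed 100 mg/kg by oral gavage. Vehicle was 2% methanol, 60:40 PEG 3000/water or 10% vitamin E TPGS, depending on compound. Plasma sampled to 48 h and assayed by LC-MS/MS. F = (AUCoral×DoseIV)/(AUCIV×Doseoral), referenced to 10 mg/kg IV.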

[3] = Solubility of the compound at pH 7.4 after 18 hrs by UV spectrometry; type: physicochemical; conditions: buffer, pH 7.4
Outline: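 10 mM DMSO stocks diluted 100-fold in system solution buffer pH 7.4 and held 18 h at room temperature. Filtered, diluted 1:1 with isopropanol and measured by UV (230–500 nm). Compared against a 600-fold diluted reference in buffer/isopropanol. Triplicates.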

[4] = Clearance in Sprague-Dawley rat at 10 mg/kg, iv; type: ADME, organism-based; design: dose 10 mg/kg, route intravenous; conditions: in vivo
Outline: (§1)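 Rats, n=5, given 10 mg/kg IV via femoral vein catheter. Vehicle was 2% ethanol/saline or 30% DMSO/30% propylene glycol/20% PEG 3000/20% saline, depending on compound. Plasma sampled 0–48 h and urine collected in intervals to 48 h; both assayed by LC-MS/MS after acetonitrile precipitation. Non-compartmental analysis: CL = dose/AUC0-∞; fe = cumulative unchanged urinary amount/dose.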

Rattus norvegicus [5] = assay: Toxicity in Sprague-Dawley rat assessed as seizures at 10 mg/kg, iv; type: organism-based; design: dose 10 mg/kg, route intravenous; conditions: in vivo
Outline: (§2)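 Observed during rat IV pharmacokinetic study (n=5). Single 10 mg/kg dose via femoral vein catheter, flushed with heparinized locking solution. Vehicle was 2% ethanol/saline or 30% DMSO/30% propylene glycol/20% PEG 3000/20% saline. Animals followed with serial blood sampling to 48 h.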

Staphylococcus aureus = assay: Antibacterial activity against Staphylococcus aureus ATCC 29213 after overnight incubation by microbroth dilution technique; type: functional
Outline: (§3)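 Two-fold serial broth dilutions per CLSI; inoculum about 10^5 CFU/mL; top final drug concentration 200 µg/mL; incubated aerobically overnight at 37°C. MIC read visually as the lowest concentration with no visible growth.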

Streptococcus pyogenes = assay: Antibacterial activity against Streptococcus pyogenes ATCC 700294 after overnight incubation by microbroth dilution technique; type: functional; outline: as §3
[6] = Volume of distribution in Sprague-Dawley rat at 10 mg/kg, iv; type: ADME, organism-based; design: dose 10 mg/kg, route intravenous; conditions: in vivo; outline: as §1
[7] = Half life in Sprague-Dawley rat at 10 mg/kg, iv; type: ADME, organism-based; design: dose 10 mg/kg, route intravenous; conditions: in vivo; outline: as §1
[8] = Cmax in Sprague-Dawley rat at 10 mg/kg, iv; type: ADME, organism-based; design: dose 10 mg/kg, route intravenous; conditions: in vivo; outline: as §1
Escherichia coli = assay: Antibacterial activity against Escherichia coli K12 after overnight incubation by microbroth dilution technique; type: functional; conditions: K-12
Outline: (§4)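 Non-mycobacterial strains: two-fold serial dilutions in broth by CLSI microbroth dilution. Inoculum about 10^5 cfu/mL; top final drug concentration 200 µg/mL. Aerobic incubation at 37°C overnight. MIC read visually as the lowest concentration with no visible growth.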

[9] = Apparent permeability of the compound from basal to apical side of human Caco2 cells at 50 umol/L after 2 hrs by UPLC/MS analysis; type: ADME, cell-based; conditions: Caco-2
Outline: (§5)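 Caco-2 monolayers grown 7 days on Transwell inserts, washed with HBSS/HEPES pH 7.4. Compound at 50 µmol/L added apically or basolaterally, then 2 h at 37°C. Receiver side sampled and quantified by UPLC/MS. Papp = (dQ/dt)/(A×C0), triplicates.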

Bacillus anthracis = assay: Antibacterial activity against Bacillus anthracis Sterne 34F2 after overnight incubation by microbroth dilution technique; type: functional; outline: as §4
Rattus norvegicus [10] = assay: Toxicity in Sprague-Dawley rat assessed as mortality at 10 mg/kg, iv; type: organism-based; design: dose 10 mg/kg, route intravenous; conditions: in vivo; outline: as §2
[11] = Half life in mouse liver microsomes; type: ADME, Microsome
Outline: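 Mouse liver microsomes at 0.6381 mg/mL protein in 0.1 M potassium phosphate pH 7.4 with EDTA. Reaction started with NADPH regenerating system at 37°C; six time points including 0, triplicate wells. Quenched in cold acetonitrile with warfarin internal standard, analysed by LC–MS. Half-life from a first-order least-squares fit.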

[12] = Apparent permeability of the compound from apical to basal side of human Caco2 cells at 50 umol/L after 2 hrs by UPLC/MS analysis; type: ADME, cell-based; conditions: Caco-2; outline: as §5
[13] = Drug excretion in Sprague-Dawley rat urine at 10 mg/kg, iv; type: ADME, organism-based; design: dose 10 mg/kg, route intravenous; conditions: read-out: Drug excretion; outline: as §1
[14] = Plasma protein binding in human at 10 uM after 4 hrs by LC/MS analysis; type: ADME, cell-free; conditions: read-out: PPB (converted)
Outline: (§6)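 Compound at 10 µM (0.1% DMSO) in mouse or human plasma. Rapid equilibrium dialysis (MWCO 8K) against DPBS pH 7.4, 4 h at 37°C with orbital shaking. Both chambers matrix-matched, precipitated with acetonitrile containing warfarin internal standard, quantified by LC–MS. %Free = buffer/plasma × 100; %Bound = 100 − %Free.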

[15] = AUC (0 to infinity) in Sprague-Dawley rat at 10 mg/kg, iv; type: ADME, organism-based; design: time infinity, dose 10 mg/kg, route intravenous; conditions: plasma; outline: as §1
[16] = Half life in human liver microsomes; type: ADME, Microsome
[17] = Plasma protein binding in mouse at 10 uM after 4 hrs by LC/MS analysis; type: ADME, cell-free; conditions: read-out: PPB (converted); outline: as §6
Vero = assay: Cytotoxicity against african green monkey Vero cells after 72 hrs by MTT assay; type: cell-based; conditions: Chlorocebus sabaeus
Outline: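 Vero cells in DMEM with 10% FBS, seeded at ~10% confluency and left to adhere overnight. Two-fold serial dilutions applied for 72 h at 37°C, 5% CO2. MTT read-out at 570 nm after overnight solubilization.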

Streptococcus pneumoniae = assay: Antibacterial activity against Streptococcus pneumoniae DAW27 after overnight incubation by microbroth dilution technique; type: functional; outline: as §3
Enterococcus faecalis = assay: Antibacterial activity against Enterococcus faecalis ATCC 3186 after overnight incubation by microbroth dilution technique; type: functional; outline: as §3
Bacillus subtilis = assay: Antibacterial activity against Bacillus subtilis ATCC 23857 after overnight incubation by microbroth dilution technique; type: functional; outline: as §4

O=[N+]([O-])c1ccc(C2=NOC(c3ccc(N4CCOCC4)nc3)C2)o1 (configuration not stated)
Activity (Rattus norvegicus [1]): Non-toxic
F (Rattus norvegicus [2]): 47.9%
solubility at 18 h [3]: 14.1 µg/mL (≈ 40.9 µM)
clearance [4]: 50.3 mL/min/kg
Activity (Rattus norvegicus [5]): Non-toxic
MIC (Staphylococcus aureus): 12.5 µg/mL (≈ 36.3 µM)
MIC (Streptococcus pyogenes): 25 µg/mL (≈ 72.6 µM)
Vd [6]: 2.86 L/kg
half-life [7]: 43.2 min
Cmax [8]: 2730 ng/mL
MIC (Escherichia coli): > 200 µg/mL
Papp B→A at 2 h, 50 µM [9]: 14.2 ×10⁻⁶ cm/s
MIC (Bacillus anthracis): 25 µg/mL (≈ 72.6 µM)
Activity (Rattus norvegicus [10]): Non-toxic
half-life [11]: 73.8 min
Papp A→B at 2 h, 50 µM [12]: 6.47 ×10⁻⁶ cm/s
dose excreted [13]: 0.02%
fraction unbound at 4 h, 10 µM [14]: 0.033
AUC(0-inf) [15]: 3360 ng·h/mL
half-life [16]: 202 min
fraction unbound at 4 h, 10 µM [17]: 0.047
IC50 (Vero): 3.2 µg/mL (≈ 9.29 µM)

O=[N+]([O-])c1ccc(C2=NOC(c3ccc(N4CCOCC4)c(F)c3)C2)o1 (configuration not stated)
solubility at 18 h [3]: 3.2 µg/mL (≈ 8.86 µM)
MIC (Streptococcus pneumoniae): 200 µg/mL (≈ 554 µM)
MIC (Enterococcus faecalis): 200 µg/mL (≈ 554 µM)
MIC (Staphylococcus aureus): 25 µg/mL (≈ 69.2 µM)
MIC (Streptococcus pyogenes): 200 µg/mL (≈ 554 µM)
MIC (Escherichia coli): > 200 µg/mL
MIC (Bacillus anthracis): 12.5 µg/mL (≈ 34.6 µM)
fraction unbound at 4 h, 10 µM [14]: 0.066
MIC (Bacillus subtilis): 200 µg/mL (≈ 554 µM)
fraction unbound at 4 h, 10 µM [17]: 0.061

O=[N+]([O-])c1ccc(C2=NOC(c3ccc(N4CCSCC4)cc3)C2)o1 (configuration not stated)
solubility at 18 h [3]: 1.9 µg/mL (≈ 5.29 µM)
MIC (Enterococcus faecalis): 100 µg/mL (≈ 278 µM)
MIC (Streptococcus pyogenes): > 200 µg/mL
MIC (Escherichia coli): > 200 µg/mL
Papp B→A at 2 h, 50 µM [9]: 11.4 ×10⁻⁶ cm/s
half-life [11]: 2.4 min
Papp A→B at 2 h, 50 µM [12]: 9.62 ×10⁻⁶ cm/s
fraction unbound at 4 h, 10 µM [14]: 0.015
half-life [16]: 12.6 min
fraction unbound at 4 h, 10 µM [17]: 0.013

O=[N+]([O-])c1ccc(C2=NOC(c3ccc(N4CC[S+]([O-])CC4)cc3)C2)o1 (configuration not stated)
solubility at 18 h [3]: 28.9 µg/mL (≈ 77 µM)
MIC (Streptococcus pneumoniae): 50 µg/mL (≈ 133 µM)
MIC (Enterococcus faecalis): 100 µg/mL (≈ 266 µM)
MIC (Staphylococcus aureus): 6.25 µg/mL (≈ 16.6 µM)
MIC (Streptococcus pyogenes): 50 µg/mL (≈ 133 µM)
MIC (Escherichia coli): 100 µg/mL (≈ 266 µM)
Papp B→A at 2 h, 50 µM [9]: 27.2 ×10⁻⁶ cm/s
MIC (Bacillus anthracis): 12.5 µg/mL (≈ 33.3 µM)
half-life [11]: 52.2 min
Papp A→B at 2 h, 50 µM [12]: 24.2 ×10⁻⁶ cm/s
fraction unbound at 4 h, 10 µM [14]: 0.223
MIC (Bacillus subtilis): 6.25 µg/mL (≈ 16.6 µM)
half-life [16]: 272 min
fraction unbound at 4 h, 10 µM [17]: 0.178

CN1CCN(c2ccc(C3CC(c4ccc([N+](=O)[O-])o4)=NO3)cc2)C(=O)C1 (configuration not stated)
Activity (Rattus norvegicus [1]): Non-toxic
F (Rattus norvegicus [2]): 58.3%
solubility at 18 h [3]: 28.8 µg/mL (≈ 77.8 µM)
clearance [4]: 194 mL/min/kg
MIC (Streptococcus pneumoniae): 50 µg/mL (≈ 135 µM)
MIC (Enterococcus faecalis): 100 µg/mL (≈ 270 µM)
Activity (Rattus norvegicus [5]): Toxic
MIC (Staphylococcus aureus): 6.25 µg/mL (≈ 16.9 µM)
MIC (Streptococcus pyogenes): 50 µg/mL (≈ 135 µM)
Vd [6]: 3.1 L/kg
half-life [7]: 36.6 min
Cmax [8]: 1190 ng/mL
MIC (Escherichia coli): 50 µg/mL (≈ 135 µM)
MIC (Bacillus anthracis): 12.5 µg/mL (≈ 33.8 µM)
Activity (Rattus norvegicus [10]): Toxic
dose excreted [13]: 0.68%
fraction unbound at 4 h, 10 µM [14]: 0.426
AUC(0-inf) [15]: 960 ng·h/mL
MIC (Bacillus subtilis): 6.25 µg/mL (≈ 16.9 µM)
fraction unbound at 4 h, 10 µM [17]: 0.239
IC50 (Vero): 20.3 µg/mL (≈ 54.8 µM)
